Data published in ChEMBL document CHEMBL4673245, “Discovery of AZD9833, a Potent and Orally Bioavailable Selective Estrogen Receptor Degrader and Antagonist” (J Med Chem, 2020).
Converted amounts (≈) assume the structure as drawn.

What was measured:
[1] = In vivo antagonist activity at ERalpha in human MCF7 cells xenografted CB17 SCID mouse assessed as decrease in PR expression level at 10 mg/kg, po administered daily via oral gavage for 21 days measured 24 hrs post last dose by Western blot analysis relative to control; assay type: functional; parameters: scale not given: the % may be the effect or the level left; settings: time 21 day
Cytochrome P450 3A4 = Cytochrome P450 3A4 (Homo sapiens, UniProt P08684); assay: Inhibition of CYP3A4 in human liver microsomes; assay type: ADME
Sequence of Cytochrome P450 3A4 (P08684 whole entry, canonical isoform): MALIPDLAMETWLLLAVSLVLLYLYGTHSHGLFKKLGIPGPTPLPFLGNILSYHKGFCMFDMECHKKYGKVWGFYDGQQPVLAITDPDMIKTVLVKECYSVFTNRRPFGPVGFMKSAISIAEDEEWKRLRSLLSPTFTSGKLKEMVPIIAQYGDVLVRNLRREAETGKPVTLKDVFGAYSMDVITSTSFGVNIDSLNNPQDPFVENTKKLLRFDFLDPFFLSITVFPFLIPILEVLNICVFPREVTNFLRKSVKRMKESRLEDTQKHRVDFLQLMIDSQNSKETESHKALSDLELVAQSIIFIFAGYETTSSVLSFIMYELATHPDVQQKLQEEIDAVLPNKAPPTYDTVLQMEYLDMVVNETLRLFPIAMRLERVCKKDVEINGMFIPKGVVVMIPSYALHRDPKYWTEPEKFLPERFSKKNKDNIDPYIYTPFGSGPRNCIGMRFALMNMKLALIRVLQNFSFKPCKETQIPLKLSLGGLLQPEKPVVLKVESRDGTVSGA
Summary of the method: (§1)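 High-throughput human liver microsome panel of five CYP isoforms; inhibition reported as IC50.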

Cytochrome P450 2C19 = Cytochrome P450 2C19 (Homo sapiens, UniProt P33261); assay: Inhibition of CYP2C19 in human liver microsomes; assay type: ADME; summary of the method: as §1
Sequence of Cytochrome P450 2C19 (P33261 whole entry): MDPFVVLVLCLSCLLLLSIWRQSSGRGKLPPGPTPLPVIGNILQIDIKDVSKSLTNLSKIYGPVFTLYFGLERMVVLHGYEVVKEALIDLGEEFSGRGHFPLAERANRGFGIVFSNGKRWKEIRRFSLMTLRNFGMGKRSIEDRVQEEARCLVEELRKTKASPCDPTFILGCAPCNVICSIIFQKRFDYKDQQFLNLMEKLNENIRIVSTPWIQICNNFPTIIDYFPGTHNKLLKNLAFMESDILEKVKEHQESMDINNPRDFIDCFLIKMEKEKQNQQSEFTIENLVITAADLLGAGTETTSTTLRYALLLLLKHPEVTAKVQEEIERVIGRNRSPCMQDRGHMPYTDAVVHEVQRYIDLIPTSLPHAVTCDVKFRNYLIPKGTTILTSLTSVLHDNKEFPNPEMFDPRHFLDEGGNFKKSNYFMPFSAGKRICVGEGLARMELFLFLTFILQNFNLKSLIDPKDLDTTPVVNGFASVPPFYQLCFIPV

[2] = In vivo antagonist activity at ERalpha in human MCF7 cells xenografted CB17 SCID mouse assessed as decrease in PR expression level at 50 mg/kg, po administered daily via oral gavage for 21 days measured 24 hrs post last dose by Western blot analysis relative to control; assay type: functional; parameters: scale not given: the % may be the effect or the level left; settings: time 21 day
[3] = Fraction unbound in mouse plasma; assay type: ADME, cell-free
[4] = Volume of distribution at steady state in mouse at 2 mg/kg, iv or 5 mg/kg, po; assay type: ADME, organism-based; settings: in vivo, read-out: Vdss
[5] = Fraction unbound in dog plasma; assay type: ADME, cell-free, Canis lupus familiaris
[6] = Stability of compound at 40 degC and 75% relative humidity assessed parent compound remaining measured after 3 months using amorphous form of sample by chromatographic method; assay type: physicochemical; settings: solid sample, read-out: Stabilty
[7] = Dissociation constant, dibasic pKa of compound in 0.1 M potassium chloride in presence of piperidine by UV-vis spectroscopy; assay type: physicochemical
[8] = Photostability of compound under 1.2 mil lux.h white light and 200 W.h/m2 UV light assessed parent compound remaining using amorphous form of sample by chromatographic method; assay type: physicochemical
[9] = Chemical stability of compound assessed as drug degradation in buffer at pH 1 stored at 22 to 60 degreeC measured after 5 days; assay type: physicochemical; settings: pH 1, 120 h, time 5 day
[10] = Fraction absorbed in rat at 0.5 mg/kg, iv or 1 mg/kg, po; assay type: ADME, organism-based; settings: in vivo, read-out: Fabs
Summary of the method: (§2)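 Rat PK: single IV dose 0.5 mg/kg and oral dose 1 mg/kg, formulated in 5% DMSO:95% hydroxypropyl-β-cyclodextrin (30% w/v), dosed at 1 mL/kg IV and 4 mL/kg PO.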

[11] = Solubility of compound in phosphate buffer at pH 7.4 using crystalline form of sample; assay type: physicochemical
[12] = Clearance in rat at 0.5 mg/kg, iv or 1 mg/kg, po; assay type: ADME, organism-based; settings: in vivo; summary of the method: as §2
MCF7 [13] = assay: Antiproliferative activity against human wild-type MCF7 cells assessed as decrease in estradiol-mediated cell viability incubated for 4 to 6 days by SYTOX Green dye based fluorescence assay; assay type: functional
[14] = Fraction unbound in human plasma by equilibrium dialysis method; assay type: ADME, cell-free
Summary of the method: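 Fraction unbound measured from DMSO stock by equilibrium dialysis in 10% human plasma.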

MCF7 [15] = assay: Antitumor activity against human […] cells xenografted in CB17 SCID mouse assessed as decrease in tumor volume administered daily via oral gavage for 21 days; assay type: functional, cell-based; settings: dose 0.5-50 mg/kg, time 21.0 day
[16] = Dissociation constant, dibasic pKa of compound in 0.1 M potassium chloride in presence of azetidine by UV-vis spectroscopy; assay type: physicochemical
[17] = Oral bioavailability in mouse at 5 mg/kg; assay type: ADME, organism-based; settings: in vivo
[18] = Clearance in mouse at 2 mg/kg, iv or 5 mg/kg, po relative to liver blood flow; assay type: ADME, organism-based; settings: in vivo
[19] = Clearance in mouse at 2 mg/kg, iv or 5 mg/kg, po; assay type: ADME, organism-based; settings: in vivo
[20] = Fraction unbound in rat plasma; assay type: ADME, cell-free
[21] = Stability of compound at 60 degC and ambient dry condition assessed parent compound remaining measured 2 weeks using amorphous form of sample by chromatographic method; assay type: physicochemical; settings: solid sample, read-out: Stabilty
[22] = Fraction absorbed in mouse at 2 mg/kg, iv or 5 mg/kg, po; assay type: ADME, organism-based; settings: in vivo, read-out: Fabs
[23] = Antitumor activity against human […] cells xenografted in CB17 SCID mouse assessed as tumor growth inhibition at 50 mg/kg, po administered daily via oral gavage for 21 days relative to control; assay type: functional, MCF7; parameters: scale not given: the % may be the effect or the level left; settings: time 21 day
Histamine H3 receptor = Histamine H3 receptor (Homo sapiens, UniProt Q9Y5N1); assay: Antagonist activity at human histamine H3 receptor expressed in CHO-K1 cells after 10 mins by HTRF assay; assay type: cell-based
Sequence of Histamine H3 receptor (Q9Y5N1 whole entry): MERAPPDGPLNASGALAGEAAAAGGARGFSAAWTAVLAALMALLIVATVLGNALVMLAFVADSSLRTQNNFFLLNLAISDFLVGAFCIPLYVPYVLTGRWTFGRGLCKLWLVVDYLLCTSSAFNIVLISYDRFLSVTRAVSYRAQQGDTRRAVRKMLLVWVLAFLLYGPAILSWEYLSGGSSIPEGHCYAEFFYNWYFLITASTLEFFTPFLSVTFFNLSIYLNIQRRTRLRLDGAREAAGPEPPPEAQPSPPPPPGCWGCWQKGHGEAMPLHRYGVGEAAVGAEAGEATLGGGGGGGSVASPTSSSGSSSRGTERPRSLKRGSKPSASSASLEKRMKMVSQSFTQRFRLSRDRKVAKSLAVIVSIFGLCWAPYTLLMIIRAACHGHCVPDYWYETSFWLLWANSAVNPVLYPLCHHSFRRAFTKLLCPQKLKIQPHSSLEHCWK

[24] = Half-life in rat at 0.5 mg/kg, iv or 1 mg/kg, po; assay type: ADME, organism-based; settings: in vivo; summary of the method: as §2
MCF7 [25] = assay: Antiproliferative activity against human MCF7 cells harboring Y537S mutant assessed as reduction in cell viability incubated for 4 to 6 days by SYTOX Green dye based fluorescence assay; assay type: functional
[26] = Clearance in rat at 0.5 mg/kg, iv or 1 mg/kg, po relative to liver blood flow; assay type: ADME, organism-based; settings: in vivo; summary of the method: as §2
[27] = Solubility of compound in FASSIF at pH 6.5 using crystalline form of sample; assay type: physicochemical
[28] = Stability of compound at 40 degC and 75% relative humidity assessed parent compound remaining measured after 3 months using crystalline form of sample by chromatographic method; assay type: physicochemical; settings: solid sample, read-out: Stabilty
[29] = target: T1, Estrogen receptor (Homo sapiens) (UniProt P03372); assay: Induction of ERalpha degradation in human MCF7 cells assessed as maximum degradation incubated for 18 to 24 hrs by Alexa fluor 488/Hoechst staining based immunofluorescence imaging analysis relative to fulvestrant; assay type: cell-based; settings: time lower […], time upper […]
T1 sequence (whole entry): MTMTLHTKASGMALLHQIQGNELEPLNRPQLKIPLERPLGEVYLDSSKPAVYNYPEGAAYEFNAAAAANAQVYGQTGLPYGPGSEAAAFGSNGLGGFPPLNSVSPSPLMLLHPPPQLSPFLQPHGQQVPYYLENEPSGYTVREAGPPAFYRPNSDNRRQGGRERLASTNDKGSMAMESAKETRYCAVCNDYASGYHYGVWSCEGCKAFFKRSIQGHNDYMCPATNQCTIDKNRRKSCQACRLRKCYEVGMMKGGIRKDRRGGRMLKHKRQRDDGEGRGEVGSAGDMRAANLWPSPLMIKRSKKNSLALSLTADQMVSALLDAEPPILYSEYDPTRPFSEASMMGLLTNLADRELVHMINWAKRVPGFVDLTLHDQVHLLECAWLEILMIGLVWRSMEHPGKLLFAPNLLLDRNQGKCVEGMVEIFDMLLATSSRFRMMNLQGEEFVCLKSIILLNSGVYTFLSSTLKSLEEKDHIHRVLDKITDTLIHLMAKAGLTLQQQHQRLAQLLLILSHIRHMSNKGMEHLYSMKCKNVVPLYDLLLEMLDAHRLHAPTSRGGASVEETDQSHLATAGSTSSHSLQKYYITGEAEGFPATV

[30] = Stability of compound at 60 degC and ambient dry condition assessed parent compound remaining measured 2 weeks using crystalline form of sample by chromatographic method; assay type: physicochemical; settings: solid sample, read-out: Stabilty
[31] = Intrinsic clearance in rat hepatocytes assessed per million cells; assay type: ADME, cell-based, Hepatocyte; settings: read-out: CLH
Summary of the method: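 Hepatocyte intrinsic clearance measured from DMSO stock in isolated hepatocytes diluted to 1x10⁶ cells/mL; rate expressed as µl/min/10⁶ cells.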

[32] = Photostability of compound under 1.2 mil lux.h white light and 200 W.h/m2 UV light assessed parent compound remaining using crystalline form of sample by chromatographic method; assay type: physicochemical

IC50 (Cytochrome P450 3A4): 2200 nM
IC50 (Cytochrome P450 2C19): > 30000 nM
fraction unbound [3]: 0.23
Vd [4]: 9.2 L/kg
fraction unbound [5]: 0.15
remaining at 2190 h [6]: 90.5%
pKa [7]: 4.8
Stabilty [8]: 78.9%
Stabilty [9]: Unstable
Fa [10]: > 95%
solubility thermodynamic [11]: 400 µg/mL (≈ 839 µM)
clearance [12]: 73 mL/min/kg
fraction unbound [14]: 0.23
pKa [16]: 8.4
bioavailability [17]: 16%
CL [18]: 66%
clearance [19]: 59 mL/min/kg
fraction unbound [20]: 0.26
remaining at 336 h [21]: 98.4%
Fa [22]: 50%
IC50 (Histamine H3 receptor): 330 nM
half-life [24]: 3 h
CL [26]: 106%
solubility thermodynamic [27]: 1500 µg/mL (≈ 3150 µM)
remaining at 2190 h [28]: 99.3%
Emax [29]: 99%
remaining at 336 h [30]: 99.4%
hepatocyte CLint [31]: 23 µL/min/1e6 cells
Stabilty [32]: 98.9%
Structure (SMILES): C[C@@H]1Cc2c(ccc3[nH]ncc23)[C@@H](c2ccc(NC3CN(CCCF)C3)cn2)N1CC(F)(F)F [CAMIZESTRANT]
Activity [1]: 8.9%
Activity [2]: 6.3%
IC50 (MCF7 [13]): 5.01 nM
Activity (MCF7 [15]): Dose-dependent effect
Activity [23]: 53%
IC50 (MCF7 [25]): 25.1 nM
